Compound activity: PubChem, several laboratories
Compounds with a hit are over-represented: about 1.9% of the library has one in this group of screens.
RanGTP-Impb inh: disruptors of Ran-importin-beta complex formation – biochemical, FRET, CFP-Ran, YFP-importin-beta, homogeneous, primary screen; cell-free CFP-Ran/YFP-importin-beta FRET ratio; inhibition, % (test concentration not listed); actives 1.1% (n = 300,000);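 active means more than half of the replicate wells show a fall in the fluorescence ratio signal beyond about 16%, limit read from the data, passing the limit was not always enough; inconclusive means exactly half of the replicate wells pass the set limit; inactive means fewer than half of replicates pass the limit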;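 further: 0% = DMSO wells and 100% = Ran loaded with GDP instead of GTP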
TbHK1 inh: blocks Trypanosoma brucei hexokinase 1 activity; recombinant TbHK1, G6PDH-coupled NADH A340; actives 0.11% (n = 220,000); inhibition, % at 10 µM; AID 1430;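 active means inhibition of 50% or more in the single-dose primary screen; inactive means inhibition below 50%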
Hck Nef HTS: inhibitors of human Hck kinase activated by Nef; P08631; Recombinant Hck-YEEI plus Nef, Z-Lyte FRET kinase assay; inhibition, % at 20 µM; actives 0.68% (n = 220,000); AID 463187;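 active means Hck-Nef kinase inhibition above about 50%, limit read from the data; inactive means inhibition below that limit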;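 further: 0% = DMSO with Hck plus Nef and 100% = Hck alone without Nef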
Runt-SMMHC FRET: blocks binding of human RUNX1 Runt domain to CBFb-SMMHC. Q01196+Q13951. Cerulean-Runt/Venus-CBFb-SMMHC FRET ratio 530/480, 1 h. inhibition, % at 20 µM. actives 0.74% (n = 220,000). AID 1434;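 active means mean inhibition across duplicate retests at 20 µM reaching about 50%, limit read from the data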;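 further: 0% = DMSO wells and 100% = wells with excess untagged CBFb-SMMHC; inhibitors lower the FRET ratio by blocking Runt binding to CBFb-SMMHC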
Runt-CBFb FRET: inhibitors of human RUNX1 Runt domain binding to CBFb; Q01196+Q13951; Cerulean-Runt/Venus-CBFb FRET ratio 530/480, 1 h; inhibition, % at 20 µM; actives 0.46% (n = 220,000);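 active means inhibition over about 50% at 20 µM in the single-dose screen, limit read from the data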;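 further: 0% = DMSO wells and 100% = excess unlabeled CBFb competitor control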
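Measured by: fluorescence energy transfer, 422 nm excitation, 530/480 nm emission; test system: Cerulean-tagged RUNX1 Runt domain (FRET donor) fusion protein; buffer or medium: Tris pH 7.5 buffer with BSA; compound: one dose, 20 µM compound, 1% DMSO; times: two 1 h room-temperature incubations shielded from light; benchmarks: unlabeled CBFb 5 µM, positive control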
Hck-Nef confirm: confirmation of Hck-Nef kinase inhibitors | calls only at 10 µM | shares compounds with Hck Nef HTS | Recombinant Hck-YEEI:Nef, Z-Lyte FRET kinase assay | actives 28% (n = 1,300) | AID 463188;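 active means average inhibition of at least 50%, with Z-scores no higher than 3 in both the phospho-tyrosine peptide and fluorescence counterscreens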
* marks the source's active call; other numbers are inactive results; i = inactive; ? = inconclusive; . = no result shown; + = active, no number.

SMILES	RanGTP-Impb inh	TbHK1 inh	Hck Nef HTS	Runt-SMMHC FRET	Runt-CBFb FRET	Hck-Nef confirm
CC(C)[C@@H](C(=O)NC1CCCC1)N1C(=O)N2CCc3c([nH]c4ccccc34)[C@@]2(C)C1=O	3	.	.	.	.	.
COc1ccc(-c2nnc(SCC(=O)Nc3sc4c(c3C#N)CCCC4)n2-c2ccccc2)cc1	6	1	96*	-5	1	+
COc1ccc(CC(=O)Nc2ccc(/C(C)=N\NC(=O)c3ccc(Br)o3)cc2)cc1	1	.	.	.	.	.
Cc1cc(C)n(Cc2ccc(C(=O)O)cc2)n1	3	-19	-1	-2	-2	.
CC(C)(C)C(=O)Nc1sc2c(c1C#N)CCN(Cc1ccccc1)C2	150*	.	.	.	.	.
COc1ccc(C(=O)Nc2ccc(O)c3c(=O)cc(-c4cccc(Cl)c4)oc23)cc1	1	-15	83*	1	1	i
COc1cccc(=O)c2c(C)n(-c3cc(C)cc(C)c3)c(C)c12	-17	-6	2	-3	2	.
CC1(C)Cc2c(C#N)c(NCC3CCCO3)nc(-c3ccco3)c2CO1 (stereo not drawn)	9	-1	56*	6	11	i
Cc1cccc(S(=O)(=O)c2c(N)n(Cc3ccco3)c3nc4ccccc4nc23)c1	18*	-12	23	.	20	.
COc1ccc(C(=O)Nc2cccc(/C=C/c3nc4ccccc4c(=O)[nH]3)c2)cc1	0	-32	56*	2	-4	i
CCOC(=O)c1cc2c(=O)n3ccccc3nc2n(CC(C)C)c1=NC(=O)c1ccco1	141*	-13	105*	60*	18	i
CCOC(=O)C1CCCN(C(=O)Cn2c(=O)c3cccn3c3cccnc32)C1 (stereo not drawn)	2	.	.	.	.	.
C1CCC(c2nn3c(-c4n[nH]c5c4CCC5)nnc3s2)CC1	0	-2	3	-1	-3	.
O=C(CSc1nncn1-c1ccccc1)c1c[nH]c2ccccc12	5	-2	13	2	2	.
CCC(CC)c1nc(C(N)=O)c2[nH]c(=O)n(-c3ccc(OC)c(OC)c3)c2n1	1	.	.	.	.	.
COc1ccc(CCNC(=O)c2cc3c(=O)n4ccccc4nc3n(CCCN3CCOCC3)c2=N)cc1OC	16*	.	.	.	.	.
CCOc1cc(/C=C2\SC(=S)N(C(C(=O)O)c3ccccc3)C2=O)ccc1O (stereo not drawn)	-19	9	63*	-162	-47	i
Cc1ccc(CN2C(=O)N/C(=C\c3ccc(-c4ccc(C(=O)O)cc4C)o3)C2=O)cc1	.	5	60*	84*	110*	i
O=C(N=Nc1ccc(NOC(=O)c2ccccc2Br)cc1)c1ccccc1O	6	-11	68*	-2	4	i
Cc1ccc(NC(=O)COC(=O)/C=C/c2ccc(Br)o2)cc1S(=O)(=O)N(C)C	4	-8	53*	-3	0	i
O=C(Nc1cccc(/C=C/c2nc3ccccc3c(=O)[nH]2)c1)c1ccccc1Cl	3	-33	23	-5	-1	.
O=C(N/N=C/c1ccc([N+](=O)[O-])o1)c1ccc(NS(=O)(=O)c2cccs2)cc1	2	-30	55*	-2	0	i
Cc1ccc(CNC(=O)CSc2nc3ccccc3c3nc(C)nn23)cc1	.	11	0	2	-2	.
COc1ccccc1/C=C1\SC(=S)N(CCC(=O)Nc2nnc(C)s2)C1=O	7	.	.	.	.	.
COc1ccccc1-c1cc(C(=O)NCCCN2CCOCC2)no1	2	.	.	.	.	.
O=C(CSc1nnc(-c2ccco2)c(-c2ccco2)n1)c1ccccc1	?	-5	69*	.	.	i
CC1=NNC(=O)/C1=C\c1cn(-c2ccccc2)nc1-c1ccccc1	.	-17	181*	-14	0	+
CCN(CC)C(=O)Cc1c(O)c2ccccc2[nH]c1=O	-6	-7	56*	0	0	+
O=C(/C=C/N1CCOCC1)c1ccc(-c2ccccc2)cc1	0	-27	66*	-4	-1	i
CSc1nc2c(cnn2-c2ccccc2)c(=O)n1N	1	1	28	3	1	.
